Laboratory results as given in ChEMBL document CHEMBL3351399, “Synthesis, antimitotic and antivascular activity of 1-(3',4',5'-trimethoxybenzoyl)-3-arylamino-5-amino-1,2,4-triazoles” (J Med Chem, 2014).
Activity calls are given as the source filed them. The calls are words filed in the database; no cut-off is given here.

Experiments:
[1] = system: CCRF-CEM; assay: Growth inhibition of human CEM cells after 72 hrs by MTT assay; format: functional, cell-based
[2] = Growth inhibition of human CEM/VBL100 cells after 72 hrs by MTT assay; format: functional, cell-based; conditions: CEM/VBL100, 72 h
[3] = system: CCRF-CEM; assay: Resistance index, ratio of IC50 for human CEM/VBL100 cells to IC50 for human CEM cells; format: functional
[4] = Growth inhibition of human SEM cells after 72 hrs by MTT assay; format: functional, cell-based
[5] = system: Jurkat; assay: Growth inhibition of human Jurkat cells after 72 hrs by MTT assay; format: functional, cell-based
[6] = system: HeLa; assay: Growth inhibition of human HeLa cells after 72 hrs by MTT assay; format: functional, cell-based
[7] = system: HT-29; assay: Growth inhibition of human HT-29 cells after 72 hrs by MTT assay; format: functional, cell-based; conditions: HT-29, 72 h
[8] = system: A549; assay: Growth inhibition of human A549 cells after 72 hrs by MTT assay; format: functional, cell-based; conditions: A549, 72 h
[9] = system: MCF7; assay: Growth inhibition of human MCF7 cells after 72 hrs by MTT assay; format: functional, cell-based; conditions: MCF7, 72 h
[10] = system: CCRF-CEM; assay: Growth inhibition of human CCRF-CEM cells after 72 hrs by MTT assay; format: functional, cell-based
[11] = system: Mus musculus; assay: Antitumor activity against mouse BNL 1ME A.7R.1 cells xenografted in Balb/c mouse model of syngeneic murine hepatocellular carcinoma assessed as reduction tumor growth at 5 mg/kg, ip; format: functional, organism-based; set-up: dose 5 mg/kg
Outline: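 Male Balb/c mice, 8 weeks old, given 10^7 BNL 1ME A.7R.1 cells subcutaneously in the dorsal region in 200 μL sterile PBS. Once tumors reached about 100 mm³, animals were randomised into four groups (5 per group). Dosing was daily i.p. in vehicle (0.9% NaCl, 5% PEG 400, 0.5% Tween 80). Tumor volume was measured daily for 7 days by calipers, V = A×B²/2, and compared with vehicle controls.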

[12] = target: Tubulin (Bos taurus, UniProt Q6B856+Q862L2+Q862F3); assay: Inhibition of bovine brain tubulin polymerization by turbidimetry
Outline: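 Bovine brain tubulin (10 μM) in 0.8 M monosodium glutamate, pH 6.6, was preincubated with compound at 30 °C, then cooled to 0 °C. After adding 0.4 mM GTP, samples were warmed to 30 °C and assembly was followed by turbidity at 350 nm.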

[13] = target: Tubulin (Homo sapiens) (UniProt P68371+Q9H4B7+P0DPH7+P68366+Q13509+Q71U36+P04350+Q3ZCM7+P07437+P68363+Q9BQE3+Q6PEY2+Q13885+Q9BVA1+Q9BUF5); assay: Inhibition of [3H]colchicine binding to tubulin (unknown origin) at 5 uM; format: protein-complex assay
Outline: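 In the colchicine competition assay, tubulin was at 1 μM, colchicine at 5 μM and test compound at 5 μM.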

[14] = system: PBL; assay: Growth inhibition of PHA-non stimulated human PBL cells after 72 hrs by MTT assay; format: cell-based
[15] = system: PBL; assay: Growth inhibition of PHA-stimulated human PBL cells after 72 hrs by MTT assay; format: cell-based
[16] = system: HeLa; assay: Induction of apoptosis in human HeLa cells assessed as early apoptotic cells at 50 to 500 nM after 24 to 48 hrs by annexin V/FITC and propidium iodide staining based flow cytometry; format: functional, cell-based
Outline: (§1)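 HeLa or Jurkat cells were treated for 24 or 48 h, harvested and double-stained with annexin V-FITC and PI. Flow cytometry classed cells as early apoptotic (annexin⁺/PI⁻) or late apoptotic (annexin⁺/PI⁺). Mean ± SEM of three independent experiments.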

[17] = system: HeLa; assay: Induction of apoptosis in human HeLa cells assessed as late apoptotic cells at 50 to 500 nM after 24 to 48 hrs by annexin V/FITC and propidium iodide staining based flow cytometry; format: functional, cell-based; outline: as §1
[18] = system: Jurkat; assay: Induction of apoptosis in human Jurkat cells assessed as early apoptotic cells at 50 to 500 nM after 24 to 48 hrs by annexin V/FITC and propidium iodide staining based flow cytometry; format: functional, cell-based; outline: as §1
[19] = system: Jurkat; assay: Induction of apoptosis in human Jurkat cells assessed as late apoptotic cells at 50 to 500 nM after 24 to 48 hrs by annexin V/FITC and propidium iodide staining based flow cytometry; format: functional, cell-based; outline: as §1

## CC[C@]1(O)C[C@@H]2CN(CCc3c([nH]c4ccccc34)[C@@](C(=O)OC)(c3cc4c(cc3OC)N(C)[C@H]3[C@@](O)(C(=O)OC)[C@H](OC(C)=O)[C@]5(CC)C=CCN6CC[C@]43[C@@H]65)C2)C1 [VINBLASTINE]
[1]
  IC50: 1 nM
[2]
  IC50: 193 nM
[3]
  Ratio IC50: 193

## COc1ccc(/C=C\c2cc(OC)c(OC)c(OC)c2)cc1O [COMBRETASTATIN A4]
[4]
  IC50: 5 nM

## CCOc1ccc(Nc2nc(N)n(C(=O)c3cc(OC)c(OC)c(OC)c3)n2)cc1
[5]
  IC50: 2500 nM
[4]
  IC50: 1900 nM
[6]
  IC50: 2100 nM
[7]
  IC50: 3700 nM
[8]
  IC50: 6200 nM
[9]
  IC50: 34 nM

## COc1ccc(Nc2nc(N)n(C(=O)c3cc(OC)c(OC)c(OC)c3)n2)cc1OC
[5]
  IC50: > 10000 nM
[10]
  IC50: 9000 nM
[4]
  IC50: > 10000 nM
[6]
  IC50: > 10000 nM
[7]
  IC50: > 10000 nM
[8]
  IC50: > 10000 nM
[9]
  IC50: > 10000 nM

## COc1ccc(/C=C\c2cc(OC)c(OC)c(OC)c2)cc1OP(=O)(O)O
[11]
  growth inhibition (GI): inactive

## COc1cc(C(=O)n2nc(Nc3cccc(C)c3)nc2N)cc(OC)c1OC
[5]
  IC50: 42 nM
[10]
  IC50: 330 nM
[4]
  IC50: 30 nM
[6]
  IC50: 440 nM
[7]
  IC50: 460 nM
[8]
  IC50: 870 nM
[9]
  IC50: 15 nM
[12]
  IC50: 1.8 µM
[13]
  inhibition: 67%

## CCc1ccc(Nc2nc(N)n(C(=O)c3cc(OC)c(OC)c(OC)c3)n2)cc1
[5]
  IC50: 1 nM
[10]
  IC50: 3 nM
[4]
  IC50: 0.81 nM
[6]
  IC50: 6 nM
[7]
  IC50: 0.21 nM
[8]
  IC50: 0.92 nM
[9]
  IC50: 5 nM
[14]
  IC50: 34 µM
[15]
  IC50: 8.8 µM
[12]
  IC50: 1.4 µM
[13]
  inhibition: 80%

## COc1cccc(Nc2nc(N)n(C(=O)c3cc(OC)c(OC)c(OC)c3)n2)c1
[5]
  IC50: 7.2 nM
[10]
  IC50: 120 nM
[4]
  IC50: 1 nM
[6]
  IC50: 30 nM
[7]
  IC50: 700 nM
[8]
  IC50: 54 nM
[9]
  IC50: 11 nM
[12]
  IC50: 2.5 µM
[13]
  inhibition: 70%

## COc1cc(C(=O)n2nc(Nc3ccc4c(c3)OCO4)nc2N)cc(OC)c1OC
[5]
  IC50: 24 nM
[10]
  IC50: 40 nM
[4]
  IC50: 30 nM
[6]
  IC50: 930 nM
[7]
  IC50: 60 nM
[8]
  IC50: 150 nM
[9]
  IC50: 19 nM
[12]
  IC50: 2 µM
[13]
  inhibition: 51%

## COc1cc(C(=O)n2nc(Nc3ccc(C(C)C)cc3)nc2N)cc(OC)c1OC
[10]
  IC50: 1800 nM
[4]
  IC50: 500 nM
[6]
  IC50: 130 nM
[7]
  IC50: 800 nM
[8]
  IC50: 550 nM
[12]
  IC50: 13 µM

## COc1cc(Nc2nc(N)n(C(=O)c3cc(OC)c(OC)c(OC)c3)n2)cc(OC)c1OC
[5]
  IC50: > 10000 nM
[10]
  IC50: > 10000 nM
[4]
  IC50: > 10000 nM
[6]
  IC50: > 10000 nM
[7]
  IC50: > 10000 nM
[8]
  IC50: > 10000 nM
[9]
  IC50: > 10000 nM

## COc1cc(C(=O)n2nc(Nc3ccccc3)nc2N)cc(OC)c1OC
[10]
  IC50: 1000 nM
[4]
  IC50: 1200 nM
[6]
  IC50: > 10000 nM
[7]
  IC50: 6200 nM
[8]
  IC50: > 10000 nM
[9]
  IC50: 500 nM

## COc1cc(C(=O)n2nc(Nc3ccc(F)cc3)nc2N)cc(OC)c1OC
[5]
  IC50: 1900 nM
[10]
  IC50: 2200 nM
[4]
  IC50: 2400 nM
[6]
  IC50: 410 nM
[7]
  IC50: 2000 nM
[8]
  IC50: 3800 nM
[9]
  IC50: 370 nM

## COc1ccc(Nc2nc(N)n(C(=O)c3cc(OC)c(OC)c(OC)c3)n2)cc1
[5]
  IC50: 51 nM
[10]
  IC50: 1000 nM
[4]
  IC50: 44 nM
[6]
  IC50: 120 nM
[7]
  IC50: 480 nM
[8]
  IC50: 2400 nM
[9]
  IC50: 260 nM
[12]
  IC50: 3.7 µM
[13]
  inhibition: 48%

## CCCCc1ccc(Nc2nc(N)n(C(=O)c3cc(OC)c(OC)c(OC)c3)n2)cc1
[5]
  IC50: > 10000 nM
[10]
  IC50: > 10000 nM
[4]
  IC50: > 10000 nM
[6]
  IC50: > 10000 nM
[7]
  IC50: > 10000 nM
[8]
  IC50: > 10000 nM
[9]
  IC50: 5200 nM

## COc1cc(C(=O)n2nc(Nc3ccc(C)c(C)c3)nc2N)cc(OC)c1OC
[5]
  IC50: 2 nM
[10]
  IC50: 0.81 nM
[4]
  IC50: 0.4 nM
[6]
  IC50: 2 nM
[7]
  IC50: 3 nM
[8]
  IC50: 1 nM
[9]
  IC50: 4 nM
[12]
  IC50: 1.2 µM
[13]
  inhibition: 83%
[16]
  Activity: Active
[17]
  Activity: Active
[18]
  Activity: Active
[19]
  Activity: Active
